The test system of one test is DU-145. Briefly: Cytotoxicity against human DU145 cells after 48 hrs by SRB assay. Format: functional, cell-based. The gist of the method: (§1)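 Cells grown in RPMI 1640 with 10% FBS and penicillin/streptomycin at 37 °C and 5% CO₂, trypsinized, then seeded at 5 × 10³/well. After 18 h drug-free attachment, samples in DMSO/EtOH/PBS (0.5:0.5:99) were added for 48 h continuous exposure. Cells were fixed with cold TCA (1 h, 4 °C) and stained with SRB (10 min). Tris-solubilized stain read at 490 nm. Triplicate wells, mean ± SD; GI₅₀ derived.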
(In general: In SRB staining, fixed cells bind dye roughly in proportion to their protein.)

Another test has as its system SK-MEL-28. Briefly: Cytotoxicity against human SK-MEL-28 cells after 48 hrs by SRB assay. Format: functional, cell-based. The gist of the method: as §1
Another test deals with A549. Briefly: Cytotoxicity against human A549 cells after 48 hrs by SRB assay. Format: functional, cell-based. Particulars: for LC50 / TGI / GI50: Homo sapiens, A549, 48 h; for GI50: read-out: GI50. The method in brief:
as §1

The next test has as its system HT-29. Briefly: Cytotoxicity against human HT29 cells after 48 hrs by SRB assay. Format: functional, cell-based. The note with it: for CC50 / GI50 / TGI: Homo sapiens, HT-29, 48 h; for CC50: read-out: LC50 (the source's name). The method in brief: as §1
Test [1] is described as follows: Cytotoxicity against human IGROV cells after 48 hrs by SRB assay. It is filed as functional. The method in brief:
as §1

The nature of test [2]: Cytotoxicity against human IGROV-ET cells after 48 hrs by SRB assay. It is filed as functional. The gist of the method: as §1
Test [3] is described as follows: Cytotoxicity against human HeLa-APL cells after 48 hrs by SRB assay. Format: functional. The gist of the method: as §1
The mark [4] stands for this setting: read-out: LC50 (the source's name).

Consider `C/C=C1\NC(=O)[C@H](Cc2ccccc2)NC(=O)[C@@H](C(C)C)NC(=O)[C@@H]([C@H](C)CC)NC(=O)[C@H](NC(=O)[C@H](NC(=O)[C@H](CCCN)NC(=O)[C@H]2CCCN2C(=O)[C@H](NC(=O)[C@@H](NC(=O)[C@@H](NC(=O)[C@H](NC(=O)CCCO)C(C)C)[C@@H](C)O)C(C)C)C(C)C)[C@H](C)CC)[C@H](C)OC(=O)[C@H](C(C)C)NC1=O`, for which the Activity in the test with DU-145, in the test with SK-MEL-28, in the test with A549 and with HT-29 was 6.89 ×10⁻⁶ M each time.

In the case of `C/C=C1\NC(=O)[C@H](Cc2ccccc2)NC(=O)[C@@H](C(C)C)NC(=O)[C@@H]([C@H](C)CC)NC(=O)[C@H](NC(=O)[C@H](NC(=O)[C@H](NC(=O)CCCC(C)C)C(C)C)[C@H](C)CC)[C@H](C)OC(=O)[C@H](C(C)C)NC1=O`, the LC50 – broadly, the concentration lethal to half of the exposed cells or organisms – in the test on A549 was determined as 14800 nM. In the test with HT-29, the CC50 stood at 40000 nM.

For the compound `C/C=C1\NC(=O)[C@H](Cc2ccccc2)NC(=O)[C@@H](C(C)C)NC(=O)[C@@H]([C@H](C)CC)NC(=O)[C@H](NC(=O)[C@H](NC(=O)[C@H](CCCN)NC(=O)[C@H]2CCCN2C(=O)[C@H](NC(=O)[C@@H](NC(=O)[C@@H](NC(=O)[C@H](NC(=O)CCC(C)C)C(C)C)[C@@H](C)O)C(C)C)C(C)C)[C@H](C)CC)[C@H](C)OC(=O)[C@H](C(C)C)NC1=O`, the Activity in the test on DU-145 turned out to be 3.42 ×10⁻⁷ M; in the test with SK-MEL-28, 3.42 ×10⁻⁶ M; in the test with A549, 3.42 ×10⁻⁷ M; with HT-29, 3.42 ×10⁻⁷ M.

As to `C/C=C1\NC(=O)[C@H](Cc2ccccc2)NC(=O)[C@@H](C(C)C)NC(=O)[C@@H]([C@H](C)CC)NC(=O)[C@H](NC(=O)[C@H](NC(=O)[C@H](CCCN)NC(=O)[C@H]2CCCN2C(=O)[C@H](NC(=O)[C@@H](NC(=O)[C@@H](NC(=O)[C@H](NC(=O)CC(C)(C)C)C(C)C)[C@@H](C)O)C(C)C)C(C)C)[C@H](C)CC)[C@H](C)OC(=O)[C@H](C(C)C)NC1=O`, the Activity with DU-145 worked out at 3.42 ×10⁻⁷ M; in the test on SK-MEL-28, 3.42 ×10⁻⁶ M; with A549, 1.71 ×10⁻⁶ M; with HT-29, 3.42 ×10⁻⁷ M.

As for `C/C=C1\NC(=O)[C@H](Cc2ccccc2)NC(=O)[C@@H](C(C)C)NC(=O)[C@@H]([C@H](C)CC)NC(=O)[C@H](NC(=O)[C@H](NC(=O)[C@H](CCCN)NC(=O)[C@H]2CCCN2C(=O)[C@H](NC(=O)[C@@H](NC(=O)[C@@H](NC(=O)[C@H](NC(=O)CCCOC(C)=O)C(C)C)[C@@H](C)O)C(C)C)C(C)C)[C@H](C)CC)[C@H](C)OC(=O)[C@H](C(C)C)NC1=O`, the Activity with DU-145, in the test with SK-MEL-28, in the test on A549 and in the test on HT-29 was 6.7 ×10⁻⁶ M in each case.

With `C/C=C1\NC(=O)[C@H](Cc2ccccc2)NC(=O)[C@@H](C(C)C)NC(=O)[C@@H]([C@H](C)CC)NC(=O)[C@H](NC(=O)[C@H](NC(=O)[C@H](CCCN)NC(=O)[C@H]2CCCN2C(=O)[C@H](NC(=O)[C@@H](NC(=O)[C@@H](NC(=O)[C@H](NC(C)=O)C(C)C)[C@@H](C)O)C(C)C)C(C)C)[C@H](C)CC)[C@H](C)OC(=O)[C@H](C(C)C)NC1=O`, the Activity in the test on DU-145, in the test on SK-MEL-28, in the test with A549 and with HT-29 was 7.11 ×10⁻⁶ M each time.

For `C/C=C1\NC(=O)[C@H](Cc2ccccc2)NC(=O)[C@@H](C(C)C)NC(=O)[C@@H]([C@H](C)CC)NC(=O)[C@H](NC(=O)[C@H](NC(=O)[C@H](CCCN)NC(=O)[C@H]2CCCN2C(=O)[C@H](NC(=O)[C@@H](NC(=O)[C@@H](NC(=O)[C@H](NC(=O)CCC)C(C)C)[C@@H](C)O)C(C)C)C(C)C)[C@H](C)CC)[C@H](C)OC(=O)[C@H](C(C)C)NC1=O`, the Activity is recorded as 1.74 ×10⁻⁶ M in the test on DU-145, 3.48 ×10⁻⁶ M with SK-MEL-28, 3.48 ×10⁻⁶ M in the test with A549 and 1.74 ×10⁻⁶ M with HT-29.

For the compound `C/C=C1\NC(=O)[C@H](Cc2ccccc2)NC(=O)[C@@H](C(C)C)NC(=O)[C@@H]([C@H](C)CC)NC(=O)[C@H](NC(=O)[C@H](NC(=O)[C@H](CCCN)NC(=O)[C@H]2CCCN2C(=O)[C@H](NC(=O)[C@@H](NC(=O)[C@@H](NC(=O)[C@H](NC(=O)c2ccc3c(c2)OCO3)C(C)C)[C@@H](C)O)C(C)C)C(C)C)[C@H](C)CC)[C@H](C)OC(=O)[C@H](C(C)C)NC1=O`, in the test with A549, the LC50 amounted to 1330 nM, total growth inhibition (TGI) required 1040 nM and the GI50 (usually the concentration giving 50% growth inhibition) was 640 nM. Also, in the test on HT-29, the 50% growth inhibitory concentration (GI50) is 413 nM; the TGI (as a rule, the concentration at which net growth stops) was determined as 514 nM; the CC50 was 409 nM.

As for `C/C=C1\NC(=O)[C@H](Cc2ccccc2)NC(=O)[C@@H](C(C)C)NC(=O)[C@@H]([C@H](C)CC)NC(=O)[C@H](NC(=O)[C@H](NC(=O)[C@H](CCCN)NC(=O)[C@H]2CCCN2C(=O)[C@H](NC(=O)[C@@H](NC(=O)[C@@H](NC(=O)[C@H](NC(=O)/C=C/C=C/C)C(C)C)[C@@H](C)O)C(C)C)C(C)C)[C@H](C)CC)[C@H](C)OC(=O)[C@H](C(C)C)NC1=O`, the Activity is recorded as 6.85 ×10⁻⁶ M in the test with DU-145, 6.85 ×10⁻⁶ M with SK-MEL-28, 3.43 ×10⁻⁶ M in the test with A549 and 6.85 ×10⁻⁷ M with HT-29.

As to `C/C=C1\NC(=O)[C@H](Cc2ccccc2)NC(=O)[C@@H](C(C)C)NC(=O)[C@@H]([C@H](C)CC)NC(=O)[C@H](NC(=O)[C@H](NC(=O)[C@H](NC(=O)[C@@H](NC(=O)[C@@H](NC(=O)[C@H](NC(=O)CCCC(C)C)C(C)C)[C@@H](C)O)C(C)C)C(C)C)[C@H](C)CC)[C@H](C)OC(=O)[C@H](C(C)C)NC1=O`, in the test with A549, the LC50 stood at 11300 nM, the TGI came out at 20800 nM and the GI50 worked out at 23000 nM. Also, in the test on HT-29, halving of growth (GI50) required 9890 nM, the TGI turned out to be 61600 nM and the CC50 was 30600 nM.

Consider `C/C=C1\NC(=O)[C@H](Cc2ccccc2)NC(=O)[C@@H](C(C)C)NC(=O)[C@@H]([C@H](C)CC)NC(=O)[C@H](NC(=O)[C@H](NC(=O)[C@H](CCCN)NC(=O)[C@H]2CCCN2C(=O)[C@H](NC(=O)[C@@H](NC(=O)[C@@H](NC(=O)[C@H](NC(=O)[C@H](NC(=O)C(C)C)[C@H](C)CC)C(C)C)[C@@H](C)O)C(C)C)C(C)C)[C@H](C)CC)[C@H](C)OC(=O)[C@H](C(C)C)NC1=O`, for which the Activity with DU-145, with SK-MEL-28, in the test on A549 and in the test with HT-29 was 6.46 ×10⁻⁶ M in each case.

Regarding `C/C=C1\NC(=O)[C@H](Cc2ccccc2)NC(=O)[C@@H](C(C)C)NC(=O)[C@@H]([C@H](C)CC)NC(=O)[C@H](NC(=O)[C@H](NC(=O)[C@H](CCCN)NC(=O)[C@H]2CCCN2C(=O)[C@H](NC(=O)[C@@H](NC(=O)[C@@H](NC(=O)[C@H](NC(=O)c2ccc(C)cc2)C(C)C)[C@@H](C)O)C(C)C)C(C)C)[C@H](C)CC)[C@H](C)OC(=O)[C@H](C(C)C)NC1=O`, the GI50 in test [1] was found to be 447 nM; in test [1] (read-out: GI50), 479 nM; in test [2], 421 nM; in test [2] (read-out: GI50) it was 365 nM; in test [3] it was 950 nM. For the same compound, the CC50 in test [1] (setting [4]) stood at 394 nM; in test [2] (setting [4]), 422 nM. Total growth inhibition in test [3] (TGI) required 898 nM.

With `C/C=C1\NC(=O)[C@H](Cc2ccccc2)NC(=O)[C@@H](C(C)C)NC(=O)[C@@H]([C@H](C)CC)NC(=O)[C@H](NC(=O)[C@H](NC(=O)[C@H](CCCN)NC(=O)[C@H]2CCCN2C(=O)[C@H](NC(=O)[C@@H](NC(=O)[C@@H](NC(=O)[C@H](NC(=O)CCCOC(=O)CCOC(C)=O)C(C)C)[C@@H](C)O)C(C)C)C(C)C)[C@H](C)CC)[C@H](C)OC(=O)[C@H](C(C)C)NC1=O`, the Activity in the test with DU-145, in the test with SK-MEL-28, with A549 and in the test on HT-29 was 6.33 ×10⁻⁷ M in each case.

On to `C/C=C1\NC(=O)[C@H](Cc2ccccc2)NC(=O)[C@@H](C(C)C)NC(=O)[C@@H]([C@H](C)CC)NC(=O)[C@H](NC(=O)[C@H](NC(=O)[C@H](CCCN)NC(=O)[C@H]2CCCN2C(=O)[C@H](NC(=O)[C@@H](NC(=O)[C@@H](NC(=O)[C@H](NC(=O)C(F)(F)F)C(C)C)[C@@H](C)O)C(C)C)C(C)C)[C@H](C)CC)[C@H](C)OC(=O)[C@H](C(C)C)NC1=O`, for which the Activity with DU-145 is given as 3.42 ×10⁻⁶ M; in the test with SK-MEL-28, 6.84 ×10⁻⁶ M; in the test on A549, 6.84 ×10⁻⁶ M; with HT-29 it was 3.42 ×10⁻⁶ M.

The values above are taken from ChEMBL document CHEMBL1156597, “Structure-activity relationship of kahalalide F synthetic analogues” (J Med Chem, 2008).
